Screening data as filed in PubChem BioAssay.
Runt-CBFb FRET – inhibitors of RUNX1 Runt–CBFb binding, primary screen, biochemical, FRET, Cerulean-Runt, Venus-CBFb, uHTS. Runt-related transcription factor 1 (Homo sapiens) + Core-binding factor subunit beta …. Cerulean-Runt/Venus-CBFb FRET ratio 530/480, 1 h. inhibition, % at 20 µM. 220,000 tested, 0.46% active. AID 1496, 2009;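 active means inhibition over about 50% at 20 µM in the single-dose screen, limit read from the data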;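 further: 0% = DMSO wells and 100% = excess unlabeled CBFb competitor control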
Target sequence (Q01196 whole entry, looked up): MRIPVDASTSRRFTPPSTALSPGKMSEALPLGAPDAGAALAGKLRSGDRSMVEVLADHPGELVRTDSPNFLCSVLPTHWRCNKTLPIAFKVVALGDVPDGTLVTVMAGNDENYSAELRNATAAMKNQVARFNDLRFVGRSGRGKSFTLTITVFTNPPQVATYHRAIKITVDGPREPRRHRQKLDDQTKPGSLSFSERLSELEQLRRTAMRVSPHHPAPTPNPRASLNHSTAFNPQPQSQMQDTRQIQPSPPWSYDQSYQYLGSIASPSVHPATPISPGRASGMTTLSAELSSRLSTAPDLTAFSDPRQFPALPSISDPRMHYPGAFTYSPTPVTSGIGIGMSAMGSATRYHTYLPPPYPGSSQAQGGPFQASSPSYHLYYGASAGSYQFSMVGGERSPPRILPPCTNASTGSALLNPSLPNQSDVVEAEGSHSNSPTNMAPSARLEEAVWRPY
Target sequence (Q13951 whole entry, looked up): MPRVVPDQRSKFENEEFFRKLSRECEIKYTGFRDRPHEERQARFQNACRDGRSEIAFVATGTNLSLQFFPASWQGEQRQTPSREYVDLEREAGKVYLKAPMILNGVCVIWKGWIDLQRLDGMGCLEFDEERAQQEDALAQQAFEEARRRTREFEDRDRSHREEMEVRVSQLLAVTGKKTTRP
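test system = Cerulean-Runt domain fusion protein, energy donor | probe or stimulus = Venus-CBFb binding partner, 100 nM | incubation = two 1 h room-temperature incubations shielded from light | detection = fluorescence energy transfer, 422 nm excitation, 530/480 nm emission | measure = loss of energy transfer signal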
RanGTP-Impb inh – inhibitors of RanGTP-importin-beta interaction, primary screen, biochemical, FRET, CFP-Ran, YFP-importin-beta, homogeneous | cell-free CFP-Ran/YFP-importin-beta FRET ratio | inhibition, % (concentration not given with the values) | Ran GTPase (GTP-bound) - importin-beta complex | 300,000 tested, 1.1% active;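 active means more than half of the replicate wells show a fall in the fluorescence ratio signal beyond about 16%, limit read from the data, passing the limit was not always enough; inconclusive means exactly half of the replicate wells pass the set limit; inactive means fewer than half of replicates pass the limit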;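 further: 0% = DMSO wells and 100% = Ran loaded with GDP instead of GTP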
Runt-SMMHC FRET – inhibitors of RUNX1 Runt–CBFb-SMMHC binding, primary screen, biochemical, FRET, Cerulean-Runt, Venus-CBFb-SMMHC, uHTS; AID 1434, 2008; Cerulean-Runt/Venus-CBFb-SMMHC FRET ratio 530/480, 1 h; Runt-related transcription factor 1 (Homo sapiens) + Core-binding factor subunit beta …; 220,000 tested, 0.74% active; inhibition, % at 20 µM;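 active means mean inhibition across duplicate retests at 20 µM reaching about 50%, limit read from the data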;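 further: 0% = DMSO wells and 100% = wells with excess untagged CBFb-SMMHC; inhibitors lower the FRET ratio by blocking Runt binding to CBFb-SMMHC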
CaV13 ICDI inh – Primary screen for inhibitors of IQ motif and Ca2+-dependent inactivation inhibitor domain binding in CACNA1D, Förster resonance energy transfer in living cells, … | HEK cells, CFP/YFP FRET ICDI-IQ, plate reader, 10 min; percent FRET-ratio fall versus neutral wells | inhibition, % at 12.3 µM | 340,000 tested, 0.098% active;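 active means mean replicate inhibition of at least 30% and at least 1% of replicates passing that level; inconclusive means only one of the two criteria is met; inactive means neither criterion is met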;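 further: 0% = median of the neutral control wells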
Hck-Nef inh – inhibitors of Nef-activated human Hck kinase, primary screen, biochemical, Z-Lyte FRET, 384-well, Hck-YEEI | Tyrosine-protein kinase HCK (Homo sapiens), P08631 | Recombinant Hck-YEEI plus Nef, Z-Lyte FRET kinase assay | inhibition, % at 20 µM | 220,000 tested, 0.68% active | AID 463187, 2010;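 active means Hck-Nef kinase inhibition above about 50%, limit read from the data; inactive means inhibition below that limit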;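 further: 0% = DMSO with Hck plus Nef and 100% = Hck alone without Nef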
* = called active by the depositor; ? = inconclusive; · = no result shown; + = active, no number. Sampled rows, rich in hits. Any-hit rate of the full collection: about 1.5%.

SMILES	Runt-CBFb FRET	RanGTP-Impb inh	Runt-SMMHC FRET	CaV13 ICDI inh	Hck-Nef inh
CCC(C)n1c(O)c(/C=N/NC(=O)c2ccncc2)c(=O)[nH]c1=S (stereo not given)	44	-2	77*	-4	10
COCCCn1c(N)c(C(=O)Nc2sc3c(c2C(=O)OC)CCCC3)c2nc3ccccc3nc21	93*	12	8	·	-2
CCC(C)n1c(O)c(C=NCC2CCCO2)c(=O)[nH]c1=S (stereo not given)	2	3	0	-5	-18
O=C1NC(=O)N(c2ccccc2)C(=O)/C1=C\C=C\c1ccccc1	37	0	55*	-6	14
O=c1[nH]c(=O)n(Cc2ccccc2)c(O)c1/C=C1\C=Nc2ccccc21	39	0	93*	-2	0
CCCCn1c(O)c(C(=O)/C=C/c2c[nH]c3ccccc23)c(=O)[nH]c1=O	-2	?	-60	-24	-3
CNC(=O)Oc1c(C)[nH]ccc1=O	·	·	·	-5	·
CN(C)C(=O)Oc1ccc2nnc3ccnn3c2c1	·	72*	·	-3	·
O=C(N/N=C/c1c(O)n(C2CCCCC2)c(=S)[nH]c1=O)c1ccccc1O	·	13	·	-16	·
CCCCOCCCn1c(N)c(C(=O)OC(C)COC)c2nc3ccccc3nc21 (stereo not given)	41	5	128*	-4	16
COc1ccc2c3c([nH]c2c1)C(C)NCC3 (stereo not given)	21	?	85*	·	-7
CCC(C)NC(=O)c1c(N)n(CCCOC)c2nc3ccccc3nc12 (stereo not given)	-10	112*	20	-1	48
O=c1[nH]c(=S)n(Cc2ccc(F)cc2)c(O)c1C=NCCCn1ccnc1	0	-1	0	-6	23
CCC(=O)N1N=C(c2c(O)n(CCc3ccccc3)c(=O)[nH]c2=O)CC1c1ccc(OC)c(OC)c1 (stereo not given)	0	0	3	-5	22
CCCCCCCCN=Cc1c(O)[nH]c(=O)[nH]c1=O	1	0	-5	-5	2
CCn1c(O)c(/C=N/NC(=O)c2ccccc2)c(=O)n(CC)c1=S	36	11	70*	4	10
COc1ccc(-c2ccc3n2Cc2cnnn2-c2ccccc2-3)cc1	·	·	·	-3	·
CCn1c(O)c(/C=N/NC(=O)c2ccncc2)c(=O)[nH]c1=S	28	5	82*	-1	7
COC(=O)C1=C(c2c(C)noc2C)C[C@@H]2CC[C@H]1N2C(=O)NCCOc1ccc(OC)cc1	·	·	·	-6	·
CCC(C)NC(=O)c1c(N)n(Cc2ccc3c(c2)OCO3)c2nc3ccccc3nc12 (stereo not given)	5	60*	26	-4	41
O=C(N/N=C/c1c(O)n(Cc2ccc(F)cc2)c(=S)[nH]c1=O)c1ccncc1	69*	10	84*	3	-53
O=C1NC(=O)C(=Cc2csc3ccccc23)C(=O)N1	30	-2	21	-17	-17
CC[C@@H]1C=CC=CC[C@H](C)[C@@H](O)[C@@H](C)C(=O)[C@H](C)[C@@H](O)[C@H](C)C(=O)[C@H](C)[C@@H](O)[C@H](C)C=CC(=O)O[C@H]2[C@@H](C)[C@@H](CC1)O[C@@]1(CC[C@@H](C)[C@@H](C[C@H](C)O)O1)[C@@H]2C	·	0	·	·	·
COc1ccc(CCNC(=O)c2c(N)n(CCN3CCOCC3)c3nc4ccccc4nc23)cc1	67*	69*	83*	-3	47
CC(C)(C)NC(=O)NC(=O)CN1CC=C(c2ccccc2)CC1	1	·	-1	-1	19
SMILES	Runt-CBFb FRET	RanGTP-Impb inh	Runt-SMMHC FRET	CaV13 ICDI inh	Hck-Nef inh
O=C1NC(=O)C2=Cc3ccc(O)cc3OC2(O)N1 (stereo not given)	3	·	90*	·	19
CC1CN1P(=O)(Oc1ccccc1)N1CC1C (stereo not given)	·	·	·	-6	·
C=CCN1CC[C@]23c4c5ccc(O)c4O[C@H]2/C(=N/NC(=O)c2ccccc2)CC[C@@]3(O)[C@H]1C5	·	5	·	-6	·
CCCCn1c(NS(=O)(=O)c2ccccc2)c(C(=O)OCC)c2nc3ccccc3nc21	3	85*	9	15	14
COc1ccc2[nH]c3c(c2c1)CCNC3C (stereo not given)	·	-4	·	-5	·
C[C@H]1CN([C@@H](C)CO)C(=O)CCCn2cc(nn2)CO[C@@H]1CN(C)C(=O)Oc1cccc2ccccc12	·	·	·	-5	·
CCCCn1c(NC(=O)c2ccc(Br)o2)c(C(=O)OCC)c2nc3ccccc3nc21	1	·	23	-1	-14
CNCC1(c2ccccc2)CCCC1	2	?	-2	-5	-1
CCCCn1c(N)c(C(=O)NCCN2CCOCC2)c2nc3ccccc3nc21	21	83*	65*	5	42
CC(C)c1ccc(-n2c(O)c(/C=N/NC(=O)c3ccccc3O)c(=O)[nH]c2=S)cc1	21	3	59*	-16	7
C[C@@H]1CNCCN1c1ccc(N2CC[C@H](O)C2)c(C#N)c1	·	·	·	-6	·
Cc1cc(N2CCNC[C@@H]2C)ccc1N1CCN[C@@H](C)C1	·	·	·	-2	·
Cc1cc2c(C(C)C)c(O)c(O)c(C=O)c2c(O)c1-c1c(C)cc2c(C(C)C)c(O)c(O)c(C=O)c2c1O	3	·	-2	-2	102*
O=C1NC(=O)N(c2ccccc2)C(=O)/C1=C\c1ccc([N+](=O)[O-])o1	11	-2	8	·	55*
COC(=O)C1=C(c2cccc(OCc3ccccc3)c2)C[C@@H]2CC[C@H]1N2C(=O)NCc1ccc(C(F)(F)F)cc1	·	·	·	-6	·
O=C1NC(=O)C(=Cc2ccc(-c3cc(Cl)ccc3[N+](=O)[O-])o2)C(=O)N1	39	-1	37	-6	61*
CC(=O)NCC1=C(c2ccc(S(C)(=O)=O)cc2)C[C@@H]2CC[C@H]1N2CCOc1ccccc1	·	·	·	-5	·
Nc1ccc2ccc3cccc[n+]3c2c1	·	-337	·	+	·
Cc1ccc(OC(=O)N(C)C[C@@H]2OCc3ccccc3-c3c(n(C)c4ccccc34)C(=O)N([C@H](C)CO)C[C@H]2C)cc1	·	·	·	-6	·
COc1ccc(N2C(=O)NC(=O)/C(=C/c3ccc4c(c3)Cc3ccccc3-4)C2=O)cc1	·	-2	-14	·	87*
Cc1nn(Cc2ccccc2)c(Cl)c1C(=O)OCC(=O)NCC1CCCO1 (stereo not given)	1	3	-1	-6	25
CCNCC1(c2ccc(OC)c(OC)c2)CCCC1	12	60*	24	-5	2
O=C(COc1ccc2ccc(=O)oc2c1)N1C[C@H]2C[C@@H](C1)c1cccc(=O)n1C2	·	-2	·	·	·
Nc1c(C(=O)NCCN2CCOCC2)c2nc3ccccc3nc2n1Cc1ccccc1	78*	63*	81*	-4	95*
